ChEMBL document CHEMBL1156136, “Hypoxia-activated prodrugs: substituent effects on the properties of nitro seco-1,2,9,9a-tetrahydrocyclopropa[c]benz[e]indol-4-one (nitroCBI) prodrugs of DNA minor groove alkylating agents” (J Med Chem, 2009)
pIC50: −log10 of the molar value.

Columns and labels:
[1] = tested on: SK-OV-3; assay: Cytotoxicity against human SKOV3 cells in oxic condition after 4 hrs by sulforhodamine B assay; type: functional, cell-based; details: SK-OV-3, 4 h
Procedure, shortened: (§1)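 Log-phase monolayers exposed to drug for 4 h under aerobic (20% O2) or anoxic (<20 ppm O2) conditions, then sulforhodamine B staining 5 days later. IC50 interpolated as concentration lowering cell density to 50% of same-plate controls. HCR = IC50(oxic)/IC50(hypoxic), mean of intraexperiment ratios. A549 P450R line is a stable transfectant with 9-fold higher cytochrome c reduction rate than parent.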

[2] = tested on: SK-OV-3; assay: Cytotoxicity against human SKOV3 cells in hypoxic condition after 4 hrs by sulforhodamine B assay; type: functional, cell-based; details: SK-OV-3, 4 h; procedure, shortened: as §1
[3] = tested on: SK-OV-3; assay: Hypoxic cytotoxicity ratio, IC50 for human SKOV3 cells in oxic condition to IC50 for human SKOV3 cells in hypoxic condition; type: functional; procedure, shortened: as §1
[4] = tested on: HT-29; assay: Cytotoxicity against human HT-29 cells in oxic condition after 4 hrs by sulforhodamine B assay; type: functional, cell-based; details: HT-29, 4 h; procedure, shortened: as §1
[5] = tested on: HT-29; assay: Cytotoxicity against human HT-29 cells in hypoxic condition after 4 hrs by sulforhodamine B assay; type: functional, cell-based; details: HT-29, 4 h; procedure, shortened: as §1
[6] = tested on: HT-29; assay: Hypoxic cytotoxicity ratio, IC50 for human HT-29 cells in oxic condition to IC50 for human HT-29 cells in hypoxic condition; type: functional; procedure, shortened: as §1

Row | SMILES | pIC50 [1] | pIC50 [2] | Ratio IC50 [3] | pIC50 [4] | pIC50 [5] | Ratio IC50 [6]
1 | COc1cc2cc(C(=O)N3CC(CCl)c4c3cc([N+](=O)[O-])c3cc(S(N)(=O)=O)ccc43)[nH]c2c(OC)c1OC (stereo not given) | 4.43 | 8.43 | 10 | 4.37 | 7.92 | 3.6
2 | COc1cc2cc(C(=O)N3CC(CCl)c4c3cc(N)c3cc(S(N)(=O)=O)ccc43)[nH]c2c(OC)c1OC (stereo not given) | 4.39 | 7.48 | 1.3 | 4.07 | 7.04 | 1.1
3 | CN(C)CCOc1ccc2[nH]c(C(=O)N3CC(CCl)c4c3cc([N+](=O)[O-])c3c(C(N)=O)cccc43)cc2c1 (stereo not given) | 4.30 | 8.49 | 18 | 4.64 | 8.82 | 43
4 | COc1cc2cc(C(=O)N3CC(CCl)c4c3cc(N)c3ccc(S(C)(=O)=O)cc43)[nH]c2c(OC)c1OC (stereo not given) | 4.72 | 7.85 | 1.4 | 4.60 | 7.55 | 1
5 | CN(C)CCOc1ccc2[nH]c(C(=O)N3CC(CCl)c4c3cc(N)c3cc(C#N)ccc43)cc2c1 (stereo not given) | 4.89 | 7.92 | 1.1 | 4.77 | 8.07 | 2
